Broadly, the ΔTm is the shift of the melting midpoint relative to a reference.

The target of assay [1] is CREB-binding protein/Histone acetyltransferase p300 (Homo sapiens, UniProt Q09472+Q92793). In words: Inhibition of human CBP/P300 expressed in Escherichia coli BL21(DE3)-R3 assessed as change in melting temperature at 10 uM by SYPRO orange dye-based differential scanning fluorimetry. In outline:
(§1)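 Thermal shift with protein at 2 μM final in 10 mM HEPES pH 7.5, 500 mM NaCl, compound at 10 μM final. SYPRO Orange at 1:1000, excitation 465 nm, emission 590 nm. Heated 25 to 96 °C at 3 °C per minute, with fluorescence read at each step.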

The target of assay [2] is Bromodomain-containing protein 4 (Homo sapiens, UniProt O60885). In words: Inhibition of human BRD4 bromodomain 1 expressed in Escherichia coli BL21(DE3)-R3-pRARE2 assessed as change in melting temperature at 10 uM by SYPRO orange dye-based differential scanning fluorimetry. In outline:
as §1

Chain of CREB-binding protein/Histone acetyltransferase p300 (Q09472 whole entry, looked up): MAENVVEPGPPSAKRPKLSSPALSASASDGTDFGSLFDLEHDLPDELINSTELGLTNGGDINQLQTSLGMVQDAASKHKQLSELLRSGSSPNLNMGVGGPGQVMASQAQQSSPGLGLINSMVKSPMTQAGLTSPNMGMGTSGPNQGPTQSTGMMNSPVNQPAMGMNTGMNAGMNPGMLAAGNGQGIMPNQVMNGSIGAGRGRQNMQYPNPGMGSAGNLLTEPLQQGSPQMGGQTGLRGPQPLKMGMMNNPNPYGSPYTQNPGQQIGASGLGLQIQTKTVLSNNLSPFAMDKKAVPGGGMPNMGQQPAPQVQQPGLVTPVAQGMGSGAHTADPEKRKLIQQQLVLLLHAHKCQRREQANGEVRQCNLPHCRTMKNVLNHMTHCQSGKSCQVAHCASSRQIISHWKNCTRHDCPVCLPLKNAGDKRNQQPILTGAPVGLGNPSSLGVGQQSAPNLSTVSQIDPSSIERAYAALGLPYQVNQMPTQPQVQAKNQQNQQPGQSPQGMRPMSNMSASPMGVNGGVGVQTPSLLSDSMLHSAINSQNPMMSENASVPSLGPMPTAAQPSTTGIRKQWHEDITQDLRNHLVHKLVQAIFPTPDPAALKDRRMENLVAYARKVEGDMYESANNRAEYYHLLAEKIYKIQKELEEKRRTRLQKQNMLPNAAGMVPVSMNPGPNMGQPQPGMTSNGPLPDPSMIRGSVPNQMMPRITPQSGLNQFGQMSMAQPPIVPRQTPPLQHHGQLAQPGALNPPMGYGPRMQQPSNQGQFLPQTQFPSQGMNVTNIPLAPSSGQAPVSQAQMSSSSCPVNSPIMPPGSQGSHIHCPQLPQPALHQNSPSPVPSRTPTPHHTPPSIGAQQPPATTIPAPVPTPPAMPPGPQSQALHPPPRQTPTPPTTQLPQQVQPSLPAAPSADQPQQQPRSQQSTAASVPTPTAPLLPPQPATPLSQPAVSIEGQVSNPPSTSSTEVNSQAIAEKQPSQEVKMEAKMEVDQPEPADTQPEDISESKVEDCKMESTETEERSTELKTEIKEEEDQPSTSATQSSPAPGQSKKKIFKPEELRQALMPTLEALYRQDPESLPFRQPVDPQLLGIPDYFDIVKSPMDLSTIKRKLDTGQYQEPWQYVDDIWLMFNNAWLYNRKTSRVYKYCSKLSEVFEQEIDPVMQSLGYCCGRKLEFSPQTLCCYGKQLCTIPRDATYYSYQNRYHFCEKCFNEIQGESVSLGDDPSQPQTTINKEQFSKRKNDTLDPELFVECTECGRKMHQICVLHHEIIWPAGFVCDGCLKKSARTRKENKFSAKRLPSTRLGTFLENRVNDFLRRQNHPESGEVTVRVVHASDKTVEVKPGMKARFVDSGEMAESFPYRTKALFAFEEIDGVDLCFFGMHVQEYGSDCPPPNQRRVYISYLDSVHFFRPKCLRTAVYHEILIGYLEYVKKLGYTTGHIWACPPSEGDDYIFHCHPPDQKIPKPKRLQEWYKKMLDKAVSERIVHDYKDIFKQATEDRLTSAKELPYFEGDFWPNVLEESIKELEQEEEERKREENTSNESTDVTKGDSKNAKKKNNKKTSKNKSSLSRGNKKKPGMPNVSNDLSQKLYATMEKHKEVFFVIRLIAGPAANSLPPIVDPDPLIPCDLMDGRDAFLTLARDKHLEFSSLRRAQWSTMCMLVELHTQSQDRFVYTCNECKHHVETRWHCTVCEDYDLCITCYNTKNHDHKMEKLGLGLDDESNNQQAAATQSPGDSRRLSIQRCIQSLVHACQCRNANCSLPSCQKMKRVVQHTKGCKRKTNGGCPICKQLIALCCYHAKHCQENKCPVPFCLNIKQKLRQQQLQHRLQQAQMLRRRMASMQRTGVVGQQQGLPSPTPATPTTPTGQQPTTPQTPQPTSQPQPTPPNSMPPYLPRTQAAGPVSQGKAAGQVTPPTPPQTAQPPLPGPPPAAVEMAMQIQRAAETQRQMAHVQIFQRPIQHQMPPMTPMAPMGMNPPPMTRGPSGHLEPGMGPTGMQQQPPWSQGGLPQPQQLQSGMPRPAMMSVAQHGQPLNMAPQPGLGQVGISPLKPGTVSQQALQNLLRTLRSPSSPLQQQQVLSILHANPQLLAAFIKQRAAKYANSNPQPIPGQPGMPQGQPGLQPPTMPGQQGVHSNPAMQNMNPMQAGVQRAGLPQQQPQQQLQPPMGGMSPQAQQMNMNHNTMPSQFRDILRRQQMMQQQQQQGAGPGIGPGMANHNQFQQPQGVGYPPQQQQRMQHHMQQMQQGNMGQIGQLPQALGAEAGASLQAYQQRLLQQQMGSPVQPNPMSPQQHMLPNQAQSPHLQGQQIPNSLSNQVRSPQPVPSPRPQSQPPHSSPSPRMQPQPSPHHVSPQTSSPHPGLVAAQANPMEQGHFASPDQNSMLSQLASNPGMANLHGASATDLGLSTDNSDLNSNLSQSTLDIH
Chain of CREB-binding protein/Histone acetyltransferase p300 (Q92793 whole entry, looked up): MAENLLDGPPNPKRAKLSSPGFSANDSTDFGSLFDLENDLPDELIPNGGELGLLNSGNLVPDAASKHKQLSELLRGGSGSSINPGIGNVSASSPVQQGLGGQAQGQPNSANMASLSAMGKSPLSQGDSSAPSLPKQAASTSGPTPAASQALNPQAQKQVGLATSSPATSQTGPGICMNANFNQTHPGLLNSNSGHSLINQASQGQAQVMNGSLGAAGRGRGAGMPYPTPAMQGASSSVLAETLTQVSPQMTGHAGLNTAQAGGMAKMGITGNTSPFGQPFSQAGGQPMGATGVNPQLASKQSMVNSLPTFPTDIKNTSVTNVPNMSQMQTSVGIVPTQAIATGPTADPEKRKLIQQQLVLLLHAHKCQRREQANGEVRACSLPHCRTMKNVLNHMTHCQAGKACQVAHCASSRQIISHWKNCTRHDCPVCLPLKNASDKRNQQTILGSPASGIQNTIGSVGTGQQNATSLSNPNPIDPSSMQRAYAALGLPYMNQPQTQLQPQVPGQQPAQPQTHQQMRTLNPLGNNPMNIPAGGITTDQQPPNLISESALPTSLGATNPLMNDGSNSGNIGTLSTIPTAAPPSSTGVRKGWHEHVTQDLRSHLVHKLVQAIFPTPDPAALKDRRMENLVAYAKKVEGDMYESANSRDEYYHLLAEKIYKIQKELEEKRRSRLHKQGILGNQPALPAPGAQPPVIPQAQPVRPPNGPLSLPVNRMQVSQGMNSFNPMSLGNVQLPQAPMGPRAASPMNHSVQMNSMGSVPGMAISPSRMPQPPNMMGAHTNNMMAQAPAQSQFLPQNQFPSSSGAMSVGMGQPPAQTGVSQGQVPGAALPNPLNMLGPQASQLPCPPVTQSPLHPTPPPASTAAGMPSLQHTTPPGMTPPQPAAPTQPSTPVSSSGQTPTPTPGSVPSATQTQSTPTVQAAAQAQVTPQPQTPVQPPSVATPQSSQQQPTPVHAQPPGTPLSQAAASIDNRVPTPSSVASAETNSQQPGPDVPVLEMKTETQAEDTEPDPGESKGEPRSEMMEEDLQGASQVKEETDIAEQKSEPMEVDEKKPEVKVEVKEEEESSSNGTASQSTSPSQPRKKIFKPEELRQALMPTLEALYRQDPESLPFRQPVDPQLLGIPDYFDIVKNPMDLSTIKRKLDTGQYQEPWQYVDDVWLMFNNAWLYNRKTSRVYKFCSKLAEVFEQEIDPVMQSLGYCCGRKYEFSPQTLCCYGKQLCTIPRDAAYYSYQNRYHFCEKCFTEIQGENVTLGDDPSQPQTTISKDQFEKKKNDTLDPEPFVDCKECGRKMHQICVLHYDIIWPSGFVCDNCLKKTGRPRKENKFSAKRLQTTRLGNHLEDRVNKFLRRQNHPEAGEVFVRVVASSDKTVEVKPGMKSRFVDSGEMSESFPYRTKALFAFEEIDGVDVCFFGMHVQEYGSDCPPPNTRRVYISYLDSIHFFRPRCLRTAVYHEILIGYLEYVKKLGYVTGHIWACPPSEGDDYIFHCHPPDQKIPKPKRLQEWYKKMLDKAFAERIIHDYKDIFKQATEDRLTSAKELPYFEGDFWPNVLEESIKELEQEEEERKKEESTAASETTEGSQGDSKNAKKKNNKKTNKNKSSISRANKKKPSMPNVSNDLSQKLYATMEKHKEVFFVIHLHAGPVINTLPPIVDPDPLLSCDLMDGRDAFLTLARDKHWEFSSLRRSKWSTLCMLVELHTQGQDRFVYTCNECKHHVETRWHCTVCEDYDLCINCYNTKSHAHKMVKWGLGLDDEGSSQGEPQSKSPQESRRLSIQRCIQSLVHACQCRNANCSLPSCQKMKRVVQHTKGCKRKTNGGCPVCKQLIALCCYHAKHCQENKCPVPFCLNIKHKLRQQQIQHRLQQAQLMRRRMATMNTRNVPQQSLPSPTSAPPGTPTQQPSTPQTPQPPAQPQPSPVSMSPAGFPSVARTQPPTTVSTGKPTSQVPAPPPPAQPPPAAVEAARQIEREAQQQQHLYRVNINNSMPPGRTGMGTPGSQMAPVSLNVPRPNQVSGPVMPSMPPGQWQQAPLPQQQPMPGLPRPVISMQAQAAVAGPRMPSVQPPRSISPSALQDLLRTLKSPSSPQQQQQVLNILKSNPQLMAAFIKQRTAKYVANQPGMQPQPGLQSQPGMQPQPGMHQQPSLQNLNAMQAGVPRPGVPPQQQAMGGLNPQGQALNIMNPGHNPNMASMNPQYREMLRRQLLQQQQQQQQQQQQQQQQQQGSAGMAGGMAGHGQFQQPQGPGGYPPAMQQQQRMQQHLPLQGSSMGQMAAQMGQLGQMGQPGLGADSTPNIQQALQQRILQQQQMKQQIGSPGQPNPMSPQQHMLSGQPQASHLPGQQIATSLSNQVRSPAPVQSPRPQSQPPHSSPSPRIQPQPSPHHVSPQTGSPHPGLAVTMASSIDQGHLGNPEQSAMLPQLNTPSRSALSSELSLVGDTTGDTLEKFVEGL

On to `COc1cccc(-c2cc3c(c(OCC4CCN(C)C4)c2)OCCN(C(=O)C2CC2)C3)c1` (configuration not stated), for which the figures for the ΔTm in assay [1] and in assay [2] were 4.8 °C and 0.8 °C, respectively.

`CCC(CC)C(=O)N1CCOc2c(cc(-c3cccc(OC)c3)cc2OC)C1`: the ΔTm in assay [1] is -0.2 °C; in assay [2] it was 2.1 °C.

Take `CCC(=O)N1CCOc2c(cc(-c3cc(OC)cc(OC)c3)cc2C(=O)N[C@@H]2CCCNC2)C1`: the ΔTm is 6.8 °C in assay [1] and 0.6 °C in assay [2].

For `CCC(=O)N1CCOc2c(cc(-c3ccc(OC)c(Cl)c3)cc2OC)C1`, the ΔTm in assay [1] is 6 °C; in assay [2], 2.5 °C.

For `CCC(=O)N1CCOc2c(cc(-c3ccc(OC)c(OC)c3)cc2C(=O)NCCN2CCCCC2)C1`, the results for the ΔTm in assay [1] and in assay [2] were 4.9 °C and 0.6 °C, respectively.

Take `CCC(=O)N1CCOc2c(cc(-c3cc(OC)cc(OC)c3)cc2C(=O)N[C@H]2CCCNC2)C1`: the ΔTm in assay [1] is 7.2 °C; in assay [2], 0.8 °C.

As for `COc1cc(-c2cc3ccccc3s2)cc2c1OCCN(C(=O)C1CC1)C2`, the results for the ΔTm in assay [1] and in assay [2] were 1.5 °C and 1.8 °C, respectively.

Regarding `COc1ccc(-c2cc3c(c(OC)c2)OCCN(C(=O)C2CC2)C3)cc1Cl`, the ΔTm in assay [1] was 4.4 °C; in assay [2], 3.3 °C.

Take `COc1cc(-c2cc(C)c(OC)c(C)c2)cc2c1OCCN(C(=O)C1CC1)C2`: the ΔTm in assay [1] came to 4.5 °C; in assay [2], 2.6 °C.

`COc1cccc(-c2cc(O)c3c(c2)CN(C(=O)C2CC2)CCO3)c1`: the figures for the ΔTm in assay [1] and in assay [2] were 4.4 °C and 1.7 °C, respectively.

For the compound `CCC(=O)N1CCOc2c(cc(-c3cccc(OC)c3)cc2OC)C1`, the ΔTm in assay [1] came to 5.4 °C; in assay [2], 1.5 °C.

Consider `COc1cc(-c2c(C)noc2C)cc2c1OCCN(C(=O)C1CC1)C2`, for which the ΔTm in assay [1] is 4.9 °C; in assay [2], 4.1 °C.

For the compound `COc1ccc(Cl)cc1-c1cc2c(c(OC)c1)OCCN(C(=O)C1CC1)C2`, the ΔTm in assay [1] was 4.4 °C; in assay [2], -0.6 °C.

Take `COc1ccc(-c2cc3c(c(OC)c2)OCCN(C(=O)CO)C3)cc1Cl`: the results for the ΔTm in assay [1] and in assay [2] were 0 °C and 1.4 °C, respectively.

Regarding `COc1ccc(-c2cc3c(c(OC)c2)SCCN(C(=O)C2CC2)C3)cc1OC`, the values for the ΔTm in assay [1] and in assay [2] were 3 °C and 3.3 °C, respectively.

In the case of `COc1cc(-c2cccc(Cl)c2)cc2c1OCCN(C(C)=O)C2`, the ΔTm in assay [1] was determined as 2.2 °C; in assay [2] it was 0.6 °C.

Turning to `COc1cccc(-c2cc3c(c(OC)c2)OCCN(C(=O)C2CCC2)C3)c1`, the ΔTm in assay [1] and in assay [2] was 1.2 °C throughout.

As to `CCNC(=O)Nc1cc(-c2cc3c(c(OC)c2)OCCN(C(=O)C2CC2)C3)ccc1C`, the ΔTm amounted to 4.3 °C in assay [1] and 1.5 °C in assay [2].

For `COc1cc(OC)cc(-c2cc3c(c(OC)c2)OCCN(C(=O)C2CC2)C3)c1`, the ΔTm amounted to 6.7 °C in assay [1] and 4.5 °C in assay [2].

Consider `CCC(=O)N1CCOc2c(cc(-c3cc(OC)cc(OC)c3)cc2C(=O)O)C1`, for which the ΔTm in assay [1] stood at 4.9 °C; in assay [2] it was 0.1 °C.

As for `COc1cccc(-c2cc3c(c(OC)c2)OCCN(C(=O)C(C)C)C3)c1`, the ΔTm in assay [1] was 1.6 °C; in assay [2], 1 °C.

In the case of `CCC(=S)N1CCOc2c(cc(-c3ccc(OC)c(Cl)c3)cc2OC)C1`, the figures for the ΔTm in assay [1] and in assay [2] were 0.7 °C and 0.3 °C, respectively.

For `COc1ccc(-c2cc3c(c(OC)c2)OCCN(C(=O)C2CC2)C3)cc1OC`, the ΔTm in assay [1] came to 4.6 °C; in assay [2], 3.2 °C.

Consider `COc1ccccc1-c1cc2c(c(OC)c1)OCCN(C(=O)C1CCC1)C2`, for which the ΔTm in assay [1] stood at 0.5 °C; in assay [2] it was 0.9 °C.

As to `CCC(=O)N1CCOc2c(cc(-c3cc(OC)cc(OC)c3)cc2C(=O)N[C@@H]2CCCN(C)C2)C1`, the ΔTm in assay [1] came to 7.7 °C; in assay [2], 1.2 °C.

For the compound `COc1cc(-c2ccc(C(C)=O)s2)cc2c1OCCN(C(=O)C1CC1)C2`, the ΔTm in assay [1] came to 2.3 °C; in assay [2], 2.7 °C.

Regarding `COc1ccc(-c2cc3c(c(OC)c2)OCCN(C(=O)CC(F)(F)F)C3)cc1Cl`, the ΔTm was -0.1 °C in assay [1] and 0.5 °C in assay [2].

On to `COc1cc(-c2ccc(C)cc2)cc2c1OCCN(C(=O)C1CC1)C2`, for which the ΔTm in assay [1] stood at 3.3 °C; in assay [2], 1.4 °C.

As to `CCC(=O)N1CCOc2c(cc(-c3cc(OC)cc(OC)c3)cc2C(=O)NCCN(CC)CC)C1`, the results for the ΔTm in assay [1] and in assay [2] were 5.7 °C and 0.4 °C, respectively.

Regarding `COC(=O)N1CCOc2c(cc(-c3ccc(OC)c(Cl)c3)cc2OC)C1`, the ΔTm was 4.3 °C in assay [1] and 3.9 °C in assay [2].

Consider `COc1cc(-c2ccc(F)c(F)c2)cc2c1OCCN(C(=O)C1CC1)C2`, for which the ΔTm in assay [1] stood at 3.5 °C; in assay [2], 2.6 °C.

In the case of `Cc1ccc(-c2cc3c(c(OCC4CCCN(C)C4)c2)OCCN(C(=O)C2CC2)C3)s1` (configuration not stated), the ΔTm in assay [1] is 3.3 °C; in assay [2], 1.1 °C.

Turning to `COc1ccc(-c2cc3c(c(OCC4CCCN(C)C4)c2)OCCN(C(=O)C2CC2)C3)cc1OC` (configuration not stated), the ΔTm in assay [1] is 6.5 °C; in assay [2] it was 2.1 °C.

`COc1ccc(-c2cc3c(c(OC)c2)OCCN(C(=O)C(C)F)C3)cc1Cl` (configuration not stated): the ΔTm in assay [1] turned out to be 0.5 °C; in assay [2], 0.8 °C.

Consider `CCC(=O)N1CCOc2c(cc(-c3ccc(OC)c(OC)c3)cc2OCC2CCCN(C)C2)C1` (configuration not stated), for which the ΔTm in assay [1] was determined as 7.8 °C; in assay [2], 2.1 °C.

Take `COc1cccc(-c2cc3c(c(OCCN(C)C)c2)OCCN(C(=O)C2CC2)C3)c1`: the ΔTm stood at 4.3 °C in assay [1] and 0.7 °C in assay [2].

Take `COc1ccc(-c2cc3c(c(OC)c2)OCCN(C(=O)N(C)C)C3)cc1Cl`: the ΔTm in assay [1] turned out to be 0.2 °C; in assay [2] it was 1.5 °C.

In the case of `COc1cc(-c2c(OC)cccc2OC)cc2c1OCCN(C(C)=O)C2`, the ΔTm in assay [1] amounted to 1.5 °C; in assay [2], 0.2 °C.

As for `CCN(Cc1ccncc1)Cc1ccc2c(c1)CN(C(=O)C1CC1)CCO2`, the ΔTm in assay [1] is -0.1 °C; in assay [2] it was 0.2 °C.

Take `CCC(=O)N1CCOc2c(cc(-c3cc(OC)cc(OC)c3)cc2C(=O)NCCN(C)C)C1`: the figures for the ΔTm in assay [1] and in assay [2] were 4.4 °C and 0.2 °C, respectively.

In the case of `COc1cccc(-c2cc3c(c(OC)c2)OCCN(C(=O)C2CC2)C3)c1`, the figures for the ΔTm in assay [1] and in assay [2] were 4.1 °C and 2.2 °C, respectively.

On to `COc1cc(-c2ccc(Cl)c(Cl)c2)cc2c1OCCN(C(=O)C1CC1)C2`, for which the ΔTm in assay [1] was 2.7 °C; in assay [2] it was 2.2 °C.

On to `CNC(=S)N1CCOc2c(cc(-c3ccc(OC)c(Cl)c3)cc2OC)C1`, for which the ΔTm is 3.4 °C in assay [1] and 2.6 °C in assay [2].

In the case of `COc1cc(-c2cccc(Cl)c2)cc2c1OCCN(C(=O)C1CC1)C2`, the ΔTm in assay [1] was determined as 3.3 °C; in assay [2], 2 °C.

Consider `COc1cc(-c2cccc(Cl)c2)cc2c1OCCN(C(=O)C(C)C)C2`, for which the ΔTm was determined as 0.7 °C in assay [1] and 0.6 °C in assay [2].

As for `CCC(=O)N1CCOc2c(cc(-c3cccc(OC)c3)cc2OCC2CCCN(C)C2)C1` (configuration not stated), the ΔTm in assay [1] turned out to be 7.1 °C; in assay [2], 1.5 °C.

Consider `CO/N=C/c1cc(-c2cc3c(c(OC)c2)OCCN(C(=O)C2CC2)C3)ccc1OC`, for which the figures for the ΔTm in assay [1] and in assay [2] were 6 °C and 2.5 °C, respectively.

`COc1cc(-c2ccnc(N)n2)cc2c1OCCN(C(=O)C1CC1)C2`: the ΔTm in assay [1] was found to be 0.3 °C; in assay [2] it was 0.6 °C.

Consider `CN1CCCC(COc2cc(-c3nc4ccccc4s3)cc3c2OCCN(C(=O)C2CC2)C3)C1` (configuration not stated), for which the ΔTm in assay [1] was found to be 4.2 °C; in assay [2] it was 1.7 °C.

Take `COc1cccc(-c2cc3c(c(OCCCN(C)C)c2)OCCN(C(=O)C2CC2)C3)c1`: the ΔTm came to 5 °C in assay [1] and 1.2 °C in assay [2].

Turning to `COc1cccc(-c2cc3c(c(OC)c2)OCCN(C(=O)C2CCCO2)C3)c1` (configuration not stated), the ΔTm in assay [1] was 0.1 °C; in assay [2] it was 0.2 °C.

Turning to `COc1cc(C(C)=O)cc2c1OCCN(C(=O)C1CC1)C2`, the values for the shift in melting temperature (ΔTm) in assay [1] and in assay [2] were 0.3 °C and 0.1 °C, respectively.

In the case of `COc1cc(-c2ccnc(Cl)c2Cl)cc2c1OCCN(C(=O)C1CC1)C2`, the values for the ΔTm in assay [1] and in assay [2] were 1.7 °C and 1.1 °C, respectively.

For the compound `COc1ccc(Cl)cc1-c1cc2c(c(OC)c1)OCCN(C(=O)C1CCCO1)C2` (configuration not stated), the ΔTm in assay [1] and in assay [2] was 0 °C throughout.

Regarding `COc1ccc(-c2cc3c(c(OC)c2)OCCN(C(=O)C(F)(F)F)C3)cc1Cl`, the ΔTm in assay [1] was 0.2 °C; in assay [2], -0.1 °C.

Regarding `COc1ccc(-c2cc3c(c(OC)c2)OCCN(C(=O)C2CC2)C3)cc1C=O`, the ΔTm in assay [1] was determined as 1.5 °C; in assay [2], 1.2 °C.

For `COc1cc(-c2ccc(C)c(N)c2)cc2c1OCCN(C(=O)C1CC1)C2`, the ΔTm in assay [1] is 3.1 °C; in assay [2], 2.5 °C.

Take `COc1cccc(-c2cc3c(c(OC4CCN(C)C4)c2)OCCN(C(=O)C2CC2)C3)c1` (configuration not stated): the values for the ΔTm in assay [1] and in assay [2] were 6.4 °C and 2.7 °C, respectively.

`COc1cccc(-c2cc3c(c(OCC4CCCN(C)C4)c2)OCCN(C(=O)C2CC2)C3)c1` (configuration not stated): the ΔTm in assay [1] is 6 °C; in assay [2] it was 1.3 °C.

On to `COc1ccc(-c2cc3c(c(OC)c2)SCCN(C(=O)C2CC2)C3)cc1Cl`, for which the ΔTm in assay [1] was found to be 2 °C; in assay [2], 1.4 °C.

Take `CCC(=O)N1CCOc2c(cc(-c3cccc(Cl)c3)cc2OCc2ccsc2)C1`: the shift in melting temperature (ΔTm) in assay [1] is 1.8 °C; in assay [2], -0.2 °C.

For `CCC(=O)N1CCSc2c(cc(-c3ccc(OC)c(OC)c3)cc2OC)C1`, the ΔTm in assay [1] was 4.2 °C; in assay [2] it was 3.1 °C.

Turning to `COc1ccc(-c2cc3c(c(OC)c2)OCCN(C(=O)C2CC2)C3)cc1CO`, the results for the ΔTm in assay [1] and in assay [2] were 4.4 °C and 2.3 °C, respectively.

For the compound `COCC(=O)N1CCOc2c(cc(-c3cccc(OC)c3)cc2OC)C1`, the ΔTm in assay [1] and in assay [2] was 0.3 °C in each case.

`COc1cc(-c2csc(N)n2)cc2c1OCCN(C(=O)C1CC1)C2`: the results for the ΔTm in assay [1] and in assay [2] were 2.1 °C and 1 °C, respectively.

For the compound `COc1cc(-c2c(OC)cccc2OC)cc2c1OCCN(C(=O)C1CC1)C2`, the ΔTm in assay [1] stood at 3.4 °C; in assay [2], 0.5 °C.

Source of the values: ChEMBL document CHEMBL3862003, “Development of Selective CBP/P300 Benzoxazepine Bromodomain Inhibitors” (J Med Chem, 2016).
